Experimental data as given in ChEMBL document CHEMBL4028906, “Allosteric Inhibitors of SHP2 with Therapeutic Potential for Cancer Treatment” (J Med Chem, 2017).
Calls of active or inactive are those of the source. The calls are words filed in the database; no cut-off is given here.

Assays:
[1] = Half life in nu/nu mouse at 10 mg/kg, po measured up to 24 hrs postdose by LC/MS/MS analysis; type: ADME, organism-based; settings: in vivo
Outline: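 Female nu/nu nude mice dosed IV via tail vein at 5 mg/kg or orally at 10 mg/kg. Blood sampled at 0.083, 0.25, 0.5, 1, 2, 4, 8 and 24 h post-dose (orbital sinus, terminal cardiac puncture; EDTA-2K). Plasma separated at 4 °C, precipitated with acetonitrile containing internal standard, quantified by LC/MS/MS.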

Homo sapiens = species: Homo sapiens; experiment: Selectivity ratio of IC50 for MKP3 (unknown origin) expressed in Escherichia coli BL21(DE3) to IC50 for SHP2 E76A mutant (unknown origin) expressed in Escherichia coli BL21(DE3)
Outline: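 Ratio of IC50 values from one DIFMUP fluorescence assay (Ex/Em 358/455), room temperature, 0.1 M sodium acetate pH 5.0. His-tagged SHP2 E76A (1.5 nM) or counter-phosphatase purified from E. coli, preincubated 20 min with compound (eight 3-fold dilutions), then DIFMUP added for 20 min. DIFMUP was at Km for each counter-phosphatase. Duplicates; IC50 from at least three independent experiments.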

KYSE-520 cell line = experiment: Antiproliferative activity against human KYSE520 cells at 3 to 6 uM after 2 days by CellTiter-Glo assay; type: functional, cell-based
Outline: (§1)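 3000 cells/well in 96-well plates, grown overnight, then inhibitor at indicated concentrations for 2 days (48 h). Viability by CellTiter-Glo; mean±s.d., n=3.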

[2] = molecular target: T1, Tyrosine-protein phosphatase non-receptor type 11 (Homo sapiens) (UniProt Q06124); experiment: Allosteric inhibition of SHP2 in human NCI-H661 cells assessed as downregulation of ERK1/2 activation at 10 uM after 60 mins by Western blot analysis; type: cell-based
T1 sequence (whole entry): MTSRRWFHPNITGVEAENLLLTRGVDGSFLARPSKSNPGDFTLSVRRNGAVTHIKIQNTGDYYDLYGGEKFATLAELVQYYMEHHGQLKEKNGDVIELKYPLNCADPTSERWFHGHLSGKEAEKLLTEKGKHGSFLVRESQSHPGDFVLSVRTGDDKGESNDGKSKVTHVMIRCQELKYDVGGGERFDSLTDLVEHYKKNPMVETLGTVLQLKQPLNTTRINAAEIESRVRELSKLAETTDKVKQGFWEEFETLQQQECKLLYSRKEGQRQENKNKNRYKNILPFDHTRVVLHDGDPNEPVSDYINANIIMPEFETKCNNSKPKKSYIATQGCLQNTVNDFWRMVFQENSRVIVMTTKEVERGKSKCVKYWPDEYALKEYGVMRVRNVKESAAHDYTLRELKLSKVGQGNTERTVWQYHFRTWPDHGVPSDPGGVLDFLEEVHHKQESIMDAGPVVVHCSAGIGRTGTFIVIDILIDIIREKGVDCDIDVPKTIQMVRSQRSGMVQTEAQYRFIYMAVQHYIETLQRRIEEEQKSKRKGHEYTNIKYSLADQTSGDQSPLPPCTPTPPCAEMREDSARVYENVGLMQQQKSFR
Outline: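 NCI-H661 cells given 10 µM inhibitor over a time course. Lysates immunoblotted for p-ERK1/2, ERK1/2, p-AKT and AKT. Repeated at least three times.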

[3] = molecular target: Dual specificity protein phosphatase 6 (Homo sapiens, UniProt Q16828); experiment: Inhibition of MKP3 (unknown origin) expressed in Escherichia coli BL21(DE3) using DIFMUP as substrate preincubated for 20 mins followed by substrate addition measured after 20 mins by phosphatase assay
Sequence of Dual specificity protein phosphatase 6 (Q16828 whole entry): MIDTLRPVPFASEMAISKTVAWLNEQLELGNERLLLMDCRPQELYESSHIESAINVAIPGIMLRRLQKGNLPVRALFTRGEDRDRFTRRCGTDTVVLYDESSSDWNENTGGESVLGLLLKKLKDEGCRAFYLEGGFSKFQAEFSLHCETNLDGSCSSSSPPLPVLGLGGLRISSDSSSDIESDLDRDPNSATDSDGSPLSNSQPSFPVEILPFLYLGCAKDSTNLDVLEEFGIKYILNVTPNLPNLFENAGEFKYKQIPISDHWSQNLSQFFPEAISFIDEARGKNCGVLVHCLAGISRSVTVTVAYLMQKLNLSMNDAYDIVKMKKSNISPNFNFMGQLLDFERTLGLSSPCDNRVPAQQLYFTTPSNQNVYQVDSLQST
Outline: (§2)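 Phosphatases purified from E. coli and run as for SHP2 E76A: 20 min room-temperature preincubation with compound in 0.1 M sodium acetate pH 5.0, then DIFMUP at each enzyme's Km, 20 min, fluorescence 358/455 nm. Eight 3-fold dilutions in duplicate; IC50 from at least three independent experiments.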

[4] = molecular target: T1, Tyrosine-protein phosphatase non-receptor type 11 (Homo sapiens); experiment: Allosteric inhibition of SHP2 in human SF268 cells assessed as downregulation of YAP-mediated CTGF gene expression ay 10 to 20 uM after 2 hrs by qRT-PCR analysis; type: cell-based
Outline: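 SF268 cells exposed to DMSO, 10 μM or 20 μM inhibitor for 2 h. RNA extracted, reverse-transcribed, and CTGF, CYR61, ANKRD1 and YAP mRNA quantified by qPCR; mean±s.d., n=3.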

MDA-MB-468 = experiment: Antiproliferative activity against human MDA-MB-468 cells at 3 to 6 uM after 2 days by CellTiter-Glo assay; type: functional, cell-based; outline: as §1
[5] = molecular target: Low molecular weight phosphotyrosine protein phosphatase (Homo sapiens, UniProt P24666); experiment: Inhibition of LMW-PTP (unknown origin) expressed in Escherichia coli BL21(DE3) using DIFMUP as substrate preincubated for 20 mins followed by substrate addition measured after 20 mins by phosphatase assay; outline: as §2
Sequence of Low molecular weight phosphotyrosine protein phosphatase (P24666 whole entry): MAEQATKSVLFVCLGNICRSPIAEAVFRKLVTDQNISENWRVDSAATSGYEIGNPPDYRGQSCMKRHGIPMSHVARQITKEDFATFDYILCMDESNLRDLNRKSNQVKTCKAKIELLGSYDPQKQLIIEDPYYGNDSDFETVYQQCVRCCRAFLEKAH

Mus musculus = experiment: Toxicity in BALB/c mouse xenografted with human MV4-11 cells assessed as effect on body weight at 10 to 30 mg/kg administered qd via oral gavage measured twice weekly; type: organism-based; settings: in vivo
Outline: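 Female BALB/c nude mice implanted subcutaneously with 5×10^6 MV4;11 cells in 50% matrigel/PBS. At about 230 mm³, mice randomized to vehicle, 10 or 30 mg/kg (10 ml/kg) once daily by oral gavage. Body weight and caliper tumor dimensions measured twice weekly; mean±sem.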

[6] = molecular target: Tyrosine-protein phosphatase non-receptor type 6 (Homo sapiens, UniProt P29350); experiment: Inhibition of SHP1 (unknown origin) expressed in Escherichia coli BL21(DE3) using DIFMUP as substrate preincubated for 20 mins followed by substrate addition measured after 20 mins by phosphatase assay; outline: as §2
Sequence of Tyrosine-protein phosphatase non-receptor type 6 (P29350 whole entry): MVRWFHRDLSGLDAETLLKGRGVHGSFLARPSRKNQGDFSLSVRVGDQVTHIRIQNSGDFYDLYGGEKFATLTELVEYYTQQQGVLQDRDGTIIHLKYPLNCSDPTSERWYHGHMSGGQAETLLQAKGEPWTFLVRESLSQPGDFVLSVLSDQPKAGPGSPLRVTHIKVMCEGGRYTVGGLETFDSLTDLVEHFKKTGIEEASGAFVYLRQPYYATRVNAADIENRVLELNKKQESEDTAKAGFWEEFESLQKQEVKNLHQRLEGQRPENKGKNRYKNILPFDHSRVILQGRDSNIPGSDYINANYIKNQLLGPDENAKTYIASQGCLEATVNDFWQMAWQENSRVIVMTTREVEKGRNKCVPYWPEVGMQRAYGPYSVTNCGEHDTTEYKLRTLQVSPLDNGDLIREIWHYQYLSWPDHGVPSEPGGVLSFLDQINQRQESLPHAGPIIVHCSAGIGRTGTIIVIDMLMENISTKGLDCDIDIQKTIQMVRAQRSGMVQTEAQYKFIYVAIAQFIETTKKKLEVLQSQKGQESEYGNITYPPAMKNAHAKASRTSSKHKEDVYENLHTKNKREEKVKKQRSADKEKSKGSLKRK

[7] = molecular target: T1, Tyrosine-protein phosphatase non-receptor type 11 (Homo sapiens); experiment: Allosteric inhibition of SHP2 in human SF268 cells assessed as upregulation of YAP phosphorylation up to 20 uM after 2 hrs by Western blot analysis; type: cell-based
Outline: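 SF268 cells given DMSO or inhibitor for 2 h. YAP immunoprecipitated and immunoblotted with pY-100 phosphotyrosine antibody, which detects the single YXXP tyrosine Y357.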

MV4-11 = experiment: Antitumor activity against human MV4-11 cells xenografted in BALB/c mouse assessed as tumor growth inhibition at 30 mg/kg administered qd via oral gavage measured twice weekly relative to control; type: functional; settings: MV4-11, po, read-out: TGI
Outline: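 Female BALB/c nude mice given subcutaneous MV4;11 cells (5×10^6, in 50% phenol red-free matrigel in PBS). Once tumours reached about 230 mm³, mice were randomised to vehicle or oral gavage once daily (10 ml/kg). Tumour volume was measured by caliper in two dimensions twice a week, along with body weight. Data given as mean±sem, with significance assessed on day 14.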

[8] = molecular target: Tyrosine-protein phosphatase non-receptor type 1 (Homo sapiens, UniProt P18031); experiment: Inhibition of PTP1B (unknown origin) expressed in Escherichia coli BL21(DE3) using DIFMUP as substrate preincubated for 20 mins followed by substrate addition measured after 20 mins by phosphatase assay; outline: as §2
Sequence of Tyrosine-protein phosphatase non-receptor type 1 (P18031 whole entry): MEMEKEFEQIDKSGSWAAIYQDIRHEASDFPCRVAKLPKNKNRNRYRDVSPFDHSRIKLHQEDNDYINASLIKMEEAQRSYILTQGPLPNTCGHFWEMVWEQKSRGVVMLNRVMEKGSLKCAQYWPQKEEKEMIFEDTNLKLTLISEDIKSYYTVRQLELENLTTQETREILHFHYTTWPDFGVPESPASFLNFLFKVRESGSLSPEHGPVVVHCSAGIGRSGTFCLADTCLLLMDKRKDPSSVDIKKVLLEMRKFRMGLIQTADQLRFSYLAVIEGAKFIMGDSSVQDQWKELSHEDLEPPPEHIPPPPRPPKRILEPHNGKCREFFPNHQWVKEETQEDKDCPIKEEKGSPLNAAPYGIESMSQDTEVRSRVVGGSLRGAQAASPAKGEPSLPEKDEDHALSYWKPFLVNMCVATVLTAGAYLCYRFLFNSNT

[9] = molecular target: T1, Tyrosine-protein phosphatase non-receptor type 11 (Homo sapiens); experiment: Allosteric inhibition of SHP2 in human NCI-H661 cells assessed as downregulation of ERK1/2 activation at 10 uM by Western blot analysis; type: cell-based; settings: TDE = time-dependent effect
THP-1 = experiment: Antiproliferative activity against human THP1 cells at 3 to 6 uM after 2 days by CellTiter-Glo assay; type: functional, cell-based; outline: as §1

For CC1(N)CCN(c2nc(-c3ccc4cc(Br)ccc4c3)cs2)CC1, the half-life [1] was 13.3 h, the Ratio IC50 (Homo sapiens) was > 30 and the Activity (KYSE-520 cell line) was “Active”. For the same compound, the inhibition [2] was “Active”, the IC50 [3] was > 100 µM and the inhibition [4] was “Active”. The Activity (MDA-MB-468) was “Active”, the IC50 [5] was > 100 µM and the Activity (Mus musculus) was “Non-Toxic”. For the same compound, the IC50 [6] was 34.6 µM, the inhibition [7] was “Active” and the inhibition in vivo at 30 mg/kg (MV4-11) was 56%. For the same compound, the IC50 [8] was 31.2 µM, the inhibition [9] was “Tde” and the Activity (THP-1) was “Active”.
